hiPSC survival: enhancers of human iPSC single-cell survival | hiPSC single-cell survival, ATPlite luminescence; 100% = ROCK inhibitor wells, 0% = DMSO | survival enhancement, % at 20 µM | actives 0.044% (n = 360,000) | AID 602274; in the data active means survival enhancement above about 18%;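 further: cells exposed to compounds for 16 hours before the ATP read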
FAS-TE inh: FAS thioesterase (human) inhibition; P49327; recombinant FAS-TE, OMFH fluorogenic substrate, fluorescence endpoint; inhibition, % at 15 µM; actives 0.67% (n = 360,000); AID 602261;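 active means compounds whose normalised, plate-corrected inhibition of enzyme fluorescence in the single-dose primary screen is 50% or more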;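 further: 0% = DMSO with enzyme and 100% = substrate without enzyme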
H9c2 protect: modulators protecting cardiomyocytes from myocardial damage | H9c2 cardiomyocytes, H2O2 injury protection, ATPLite, 2 h | protection from H2O2 cell death, % at 20 µM | actives 0.63% (n = 360,000) | AID 588492;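 active means compounds giving at least 50% protection of heart cells from peroxide-induced death in the single-dose screen, raw or plate-pattern-corrected value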;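 further: 0% = DMSO wells with peroxide and 100% = DMSO wells without peroxide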
GRIN3A LBD mod: modulators (binders) of human NR3A ligand-binding domain; Tm shift relative to glycine control, % at 25 µM; NR3A LBD differential scanning fluorimetry, Tm shift; 0% = protein alone, 100% = glycine-bound protein; actives 2.5% (n = 340,000);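 active means melting temperature shift of at least 10% of the positive control shift, at one fixed dose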
Arrestin-AP2 inh: inhibitors of human beta-arrestin and AP2 interaction. FITC-arrestin peptide / GST-AP2 beads, flow cytometry; AP2 beta2 appendage carries R879A mutation. inhibition, % at 10 µM. actives 0.31% (n = 340,000);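 active means inhibition above a set limit, near 3 SD of compounds lacking own fluorescence, cut at about 54% in these data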;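 further: plate controls were DMSO wells for no effect and 5 µM unlabelled arrestin peptide for full effect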
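test system = AP2 appendage R879A on GSH beads | buffer or medium = PBS plus Tween 20 (0.05%) and BSA (0.1%) | incubation = 12 min plus 1 h, RT | detection = bead flow cytometry, FITC channel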
SENP1 FRET inh: blocks the human SENP1 SUMO protease catalytic domain; inhibition, % at 10 µM; AID 624204; actives 0.21% (n = 360,000); recombinant SENP1 catalytic domain, CyPet-SUMO1-YPet FRET cleavage;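 active means inhibition at least 30% at 10 µM, raw YFP signal under a set limit, fluorescence ratio 0.5 to 1.5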;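 further: 0% = enzyme with DMSO and 100% = no enzyme wells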
Target sequence (Q9P0U3 419-644 limits assumed): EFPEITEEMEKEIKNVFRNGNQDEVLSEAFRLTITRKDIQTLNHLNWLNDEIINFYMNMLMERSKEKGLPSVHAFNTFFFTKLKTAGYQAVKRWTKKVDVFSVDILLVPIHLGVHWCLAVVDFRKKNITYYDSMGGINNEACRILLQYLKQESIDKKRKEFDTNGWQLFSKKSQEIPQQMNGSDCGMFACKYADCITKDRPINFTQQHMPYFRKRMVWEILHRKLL
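Test system: human SENP1 catalytic domain; medium: Tris pH 8 buffer plus EDTA, NaCl, BME, BSA, NP40, catalase; incubation: 50 min reaction at room temperature; technique: FRET, CFP and YFP emission; controls: no-enzyme low control and enzyme-plus-DMSO high control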
* marks the source's active call; other numbers are inactive results. Hits are enriched below; roughly 4% of the tested compounds scored in any of these assays.

CN(Cc1ccccc1)C(=O)c1cccc(NC(=O)Cc2ccc(NC(=O)C3CCN(C(=O)CCc4ccccc4)CC3)cc2)c1 was read as hiPSC survival 2.2, FAS-TE inh 8.9, H9c2 protect -12.2, GRIN3A LBD mod 17.1*, Arrestin-AP2 inh 7.6 and SENP1 FRET inh -0.3.
Screening Cc1cccc(NC(=O)c2ccc(-c3ccccc3[N+](=O)[O-])o2)c1 returned hiPSC survival 1.2, FAS-TE inh 22.2, H9c2 protect -4.7, GRIN3A LBD mod 27.2*, Arrestin-AP2 inh 8.6 and SENP1 FRET inh -3.7.
Oc1ccc(N=Nc2nc(-c3ccccc3)c(-c3ccccc3)[nH]2)cc1 was read as hiPSC survival -0.8, FAS-TE inh 18.0, H9c2 protect 29.2, GRIN3A LBD mod 2.0, Arrestin-AP2 inh 9.7 and SENP1 FRET inh 39.3*.
`O=C(CCCN=C1NS(=O)(=O)c2ccccc21)OCC(=O)c1ccccc1` gave hiPSC survival 0.3, FAS-TE inh -4.5, H9c2 protect -1.5, GRIN3A LBD mod -3.1, Arrestin-AP2 inh 29.8 and SENP1 FRET inh 0.5.
Cc1ccc(C(=O)O)cc1N=Cc1cc(Br)cc(Br)c1O was read as hiPSC survival -1.1, FAS-TE inh -8.2, H9c2 protect 76.7*, GRIN3A LBD mod -1.3, Arrestin-AP2 inh -11.9 and SENP1 FRET inh -23.1.
`CC1(C(=O)Nc2cccc(OC(F)(F)F)c2)Cc2c(-c3cccc(C(N)=O)c3)ccnc2O1` (stereo not drawn) gave hiPSC survival 5.6, FAS-TE inh 17.4, H9c2 protect 17.3 and SENP1 FRET inh 1.4.
For COc1ccc(NC(=O)CN(C)C(=O)/C=C/c2cn(-c3ccccc3)nc2-c2cccs2)cc1 the results were hiPSC survival -0.5, FAS-TE inh 12.9, H9c2 protect 2.4, GRIN3A LBD mod 7.3, Arrestin-AP2 inh -14.2 and SENP1 FRET inh -3.1.
For N#Cc1ccccc1NC(=O)C1SC(=Nc2ccccc2)C(C(=O)Nc2ccc(Cl)cc2)=C1N (stereo not drawn) the results were hiPSC survival -0.5, FAS-TE inh 30.2, H9c2 protect -23.0, GRIN3A LBD mod 22.4*, Arrestin-AP2 inh 0.4 and SENP1 FRET inh -93.1.
`O=C(CC[C@H]1O[C@@H](n2cnc3c(NC(=O)c4ccccc4)ncnc32)[C@H](O)[C@@H]1O)NCc1nc2ccccc2[nH]1` gave hiPSC survival 1.2, FAS-TE inh -6.3, H9c2 protect 2.7 and SENP1 FRET inh 0.5.
`Cc1cc(C)c(S(=O)(=O)/N=C2\C=CC(=O)C(Cl)=C2)c(C)c1` gave hiPSC survival -1.6, FAS-TE inh 17.3, H9c2 protect -1.1, GRIN3A LBD mod 11.6*, Arrestin-AP2 inh 7.5 and SENP1 FRET inh -33.1.
`CCC(=O)N1CCC(C)(C(=O)Nc2ccc3c(c2)OCO3)C1` (stereo not drawn) gave hiPSC survival 0.0, FAS-TE inh -7.4, H9c2 protect -8.5 and SENP1 FRET inh 2.4.
For Cc1nc2ccccc2n1C(c1cccnc1)c1nc2ccccc2[nH]1 (stereo not drawn) the results were SENP1 FRET inh 0.8.
`CN(C)c1ccc(C(CNS(=O)(=O)c2ccc3ccccc3c2)c2c[nH]c3ccccc23)cc1` (stereo not drawn) gave hiPSC survival -1.8, FAS-TE inh 32.5, H9c2 protect 2.0, GRIN3A LBD mod 16.3*, Arrestin-AP2 inh 5.5 and SENP1 FRET inh 3.7.
For CO[C@@H]1CN(C)C(=O)c2cc(NC(=O)NC3CCCCC3)ccc2OC[C@@H](C)N(CCc2ccccc2)C[C@@H]1C the results were SENP1 FRET inh -0.7.
CC(=O)c1ccc(NC(=S)NCCc2cccc(Cl)c2)cc1 was read as hiPSC survival -0.8, FAS-TE inh 17.8, H9c2 protect -29.9, GRIN3A LBD mod 25.7*, Arrestin-AP2 inh 12.6 and SENP1 FRET inh -0.4.
Screening NC(N)=NCCCC(NC(=O)c1ccccc1)C(=O)Nc1ccc([N+](=O)[O-])cc1 (stereo not drawn) returned hiPSC survival 2.8, FAS-TE inh 11.2, H9c2 protect -0.7, GRIN3A LBD mod 15.7*, Arrestin-AP2 inh -0.7 and SENP1 FRET inh 0.6.
For Cc1ccccc1OCC(=O)Nc1nc2ccccc2[nH]1 the results were hiPSC survival -0.2, FAS-TE inh -2.7, H9c2 protect -5.1, GRIN3A LBD mod -0.3, Arrestin-AP2 inh 17.3 and SENP1 FRET inh 2.2.
Screening Cc1ccc2ccccc2c1C(O)c1ncc(-c2ccccc2)[nH]1 (stereo not drawn) returned hiPSC survival -0.2, FAS-TE inh -4.3, H9c2 protect -7.4 and SENP1 FRET inh -0.4.
For Cc1cccc(C)c1NC(=O)C(c1ccccc1OC(F)(F)F)N1CCC(c2ccccc2)CC1 (stereo not drawn) the results were SENP1 FRET inh 2.1.
Screening CCCCN1C(=O)C(CC(=O)NCC2CCCCC2)CC(C(=O)N2CCCCCC2)=C1C (stereo not drawn) returned hiPSC survival -1.1, FAS-TE inh 2.3 and SENP1 FRET inh 1.2.
C=CCn1cnc2c(c1=O)c1nc3ccccc3nc1n2/N=C/c1cccc(OC)c1OC was read as hiPSC survival -1.7, FAS-TE inh -0.7, H9c2 protect 73.6*, GRIN3A LBD mod -1.5, Arrestin-AP2 inh 3.3 and SENP1 FRET inh -10.7.
C[C@H](NC(=O)C1CCN(S(=O)(=O)c2ccccc2)CC1)C(=O)NCc1ccncc1 was read as hiPSC survival -2.5, FAS-TE inh -4.9, H9c2 protect -2.1 and SENP1 FRET inh -0.2.
For O=C(Nc1nc(-c2ccccc2)cs1)Nc1ccc(F)cc1F the results were hiPSC survival -0.4, FAS-TE inh 9.1, H9c2 protect -22.1, GRIN3A LBD mod 1.9, Arrestin-AP2 inh 4.6 and SENP1 FRET inh 0.6.
Screening CCOC(=O)c1cnc2ccc(C)cc2c1Sc1ccc(F)cc1 returned hiPSC survival -3.4, FAS-TE inh 31.9, H9c2 protect -17.9, GRIN3A LBD mod 18.7*, Arrestin-AP2 inh -10.8 and SENP1 FRET inh 1.5.
O=C(Nc1ccc2[nH]c(=S)sc2c1)c1ccccc1 was read as hiPSC survival -1.5, FAS-TE inh 1.2, H9c2 protect -11.4, GRIN3A LBD mod 21.1*, Arrestin-AP2 inh -4.2 and SENP1 FRET inh -6.5.
Screening O=C1NC(Cc2ccc(O)cc2)c2nc3ccc(F)cc3c(=O)n2-c2cc3ccccc3cc21 (stereo not drawn) returned hiPSC survival -2.2, FAS-TE inh 17.5, H9c2 protect 95.2* and SENP1 FRET inh -0.2.
